{"source": "ChEMBL document CHEMBL4689842", "about": "“EUbOPEN Chemogenomics Library wave 1” (2021)", "test_system": "HEK-293T", "experiment": "Multiplex assay against HEK293T;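 as to Population Tubulin-Different-Phenotype (%): share of the cells with healthy nuclei that show this phenotype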", "format": "toxicity, cell-based", "details": "human", "procedure,_shortened": "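Cells stained live at seeding with Hoechst33342, BioTracker Green Microtubule Cytoskeleton Dye, MitoTracker Red and Annexin V Alexa Fluor 680 were imaged on a CQ1 microscope at 37°C and 5% CO2 after compound addition. Their classification by CellPathfinder machine-learning gating ran from Hoechst high-intensity objects versus normal cells, to healthy, pyknosed or fragmented nuclei among normal cells, to mitotic or apoptotic among pyknosed cells. Tubulin, mitochondrial-mass and membrane-permeability phenotypes are per cents of healthy-nucleus cells.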", "key": {"[1]": {"details": "12 h, 1 µM, compound concentration 1 uM, replicate 1"}, "[2]": {"details": "12 h, 1 µM, compound concentration 1 uM, replicate 2"}, "[3]": {"details": "12 h, 10 µM, compound concentration 10 uM, replicate 1"}, "[4]": {"details": "12 h, 10 µM, compound concentration 10 uM, replicate 2"}, "[5]": {"details": "24 h, 1 µM, compound concentration 1 uM, replicate 1"}, "[6]": {"details": "24 h, 1 µM, compound concentration 1 uM, replicate 2"}, "[7]": {"details": "24 h, 10 µM, compound concentration 10 uM, replicate 1"}, "[8]": {"details": "24 h, 10 µM, compound concentration 10 uM, replicate 2"}}}
{"molecule": "COc1ccc(-c2ccc3c(N4CCOCC4)nc(N4C[C@@H](C)O[C@@H](C)C4)nc3n2)cc1CO", "note": "[Ku-0063794]", "values": [{"measurement": "Population Apoptotic (%)", "setting": "[1]", "result": 17, "unit": "%"}, {"measurement": "Population Fragmented Nuclei (%)", "setting": "[1]", "result": 21, "unit": "%"}, {"measurement": "Population Healthy Nuclei (%)", "setting": "[1]", "result": 63, "unit": "%"}, {"measurement": "Population Hoechst High Intensity Objects (%)", "setting": "[1]", "result": 20, "unit": "%"}, {"measurement": "Population Membrane Permeable-Phenotype (%)", "setting": "[1]", "result": 6, "unit": "%"}, {"measurement": "Population Mitochondria Different-Phenotype (%)", "setting": "[1]", "result": 3, "unit": "%"}, {"measurement": "Population Mitotic Cells (%)", "setting": "[1]", "result": 82, "unit": "%"}, {"measurement": "Population Normal (%)", "setting": "[1]", "result": 79, "unit": "%"}, {"measurement": "Population Pyknosed Nuclei (%)", "setting": "[1]", "result": 14, "unit": "%"}, {"measurement": "Population Tubulin-Different-Phenotype (%)", "setting": "[1]", "result": 3, "unit": "%"}, {"measurement": "Total Cell Count", "setting": "[1]", "result": 492}, {"measurement": "Population Apoptotic (%)", "setting": "[2]", "result": 8, "unit": "%"}, {"measurement": "Population Fragmented Nuclei (%)", "setting": "[2]", "result": 12, "unit": "%"}, {"measurement": "Population Healthy Nuclei (%)", "setting": "[2]", "result": 82, "unit": "%"}, {"measurement": "Population Hoechst High Intensity Objects (%)", "setting": "[2]", "result": 2, "unit": "%"}, {"measurement": "Population Membrane Permeable-Phenotype (%)", "setting": "[2]", "result": 1, "unit": "%"}, {"measurement": "Population Mitochondria Different-Phenotype (%)", "setting": "[2]", "result": 4, "unit": "%"}, {"measurement": "Population Mitotic Cells (%)", "setting": "[2]", "result": 91, "unit": "%"}, {"measurement": "Population Normal (%)", "setting": "[2]", "result": 97, "unit": "%"}, {"measurement": "Population Pyknosed Nuclei (%)", "setting": "[2]", "result": 4, "unit": "%"}, {"measurement": "Population Tubulin-Different-Phenotype (%)", "setting": "[2]", "result": 5, "unit": "%"}, {"measurement": "Total Cell Count", "setting": "[2]", "result": 1701}, {"measurement": "Population Apoptotic (%)", "setting": "[3]", "result": 41, "unit": "%"}, {"measurement": "Population Fragmented Nuclei (%)", "setting": "[3]", "result": 31, "unit": "%"}, {"measurement": "Population Healthy Nuclei (%)", "setting": "[3]", "result": 63, "unit": "%"}, {"measurement": "Population Hoechst High Intensity Objects (%)", "setting": "[3]", "result": 52, "unit": "%"}, {"measurement": "Population Membrane Permeable-Phenotype (%)", "setting": "[3]", "result": 11, "unit": "%"}, {"measurement": "Population Mitochondria Different-Phenotype (%)", "setting": "[3]", "result": 10, "unit": "%"}, {"measurement": "Population Mitotic Cells (%)", "setting": "[3]", "result": 58, "unit": "%"}, {"measurement": "Population Normal (%)", "setting": "[3]", "result": 47, "unit": "%"}, {"measurement": "Population Pyknosed Nuclei (%)", "setting": "[3]", "result": 4, "unit": "%"}, {"measurement": "Population Tubulin-Different-Phenotype (%)", "setting": "[3]", "result": 12, "unit": "%"}, {"measurement": "Total Cell Count", "setting": "[3]", "result": 726}, {"measurement": "Population Apoptotic (%)", "setting": "[4]", "result": 40, "unit": "%"}, {"measurement": "Population Fragmented Nuclei (%)", "setting": "[4]", "result": 11, "unit": "%"}, {"measurement": "Population Healthy Nuclei (%)", "setting": "[4]", "result": 87, "unit": "%"}, {"measurement": "Population Hoechst High Intensity Objects (%)", "setting": "[4]", "result": 27, "unit": "%"}, {"measurement": "Population Membrane Permeable-Phenotype (%)", "setting": "[4]", "result": 4, "unit": "%"}, {"measurement": "Population Mitochondria Different-Phenotype (%)", "setting": "[4]", "result": 15, "unit": "%"}, {"measurement": "Population Mitotic Cells (%)", "setting": "[4]", "result": 60, "unit": "%"}, {"measurement": "Population Normal (%)", "setting": "[4]", "result": 72, "unit": "%"}, {"measurement": "Population Pyknosed Nuclei (%)", "setting": "[4]", "result": 1, "unit": "%"}, {"measurement": "Population Tubulin-Different-Phenotype (%)", "setting": "[4]", "result": 17, "unit": "%"}, {"measurement": "Total Cell Count", "setting": "[4]", "result": 1160}, {"measurement": "Population Apoptotic (%)", "setting": "[5]", "result": 19, "unit": "%"}, {"measurement": "Population Fragmented Nuclei (%)", "setting": "[5]", "result": 19, "unit": "%"}, {"measurement": "Population Healthy Nuclei (%)", "setting": "[5]", "result": 71, "unit": "%"}, {"measurement": "Population Hoechst High Intensity Objects (%)", "setting": "[5]", "result": 11, "unit": "%"}, {"measurement": "Population Membrane Permeable-Phenotype (%)", "setting": "[5]", "result": 8, "unit": "%"}, {"measurement": "Population Mitochondria Different-Phenotype (%)", "setting": "[5]", "result": 2, "unit": "%"}, {"measurement": "Population Mitotic Cells (%)", "setting": "[5]", "result": 80, "unit": "%"}, {"measurement": "Population Normal (%)", "setting": "[5]", "result": 88, "unit": "%"}, {"measurement": "Population Pyknosed Nuclei (%)", "setting": "[5]", "result": 8, "unit": "%"}, {"measurement": "Population Tubulin-Different-Phenotype (%)", "setting": "[5]", "result": 7, "unit": "%"}, {"measurement": "Total Cell Count", "setting": "[5]", "result": 554}, {"measurement": "Population Apoptotic (%)", "setting": "[6]", "result": 12, "unit": "%"}, {"measurement": "Population Fragmented Nuclei (%)", "setting": "[6]", "result": 33, "unit": "%"}, {"measurement": "Population Healthy Nuclei (%)", "setting": "[6]", "result": 64, "unit": "%"}, {"measurement": "Population Hoechst High Intensity Objects (%)", "setting": "[6]", "result": 4, "unit": "%"}, {"measurement": "Population Membrane Permeable-Phenotype (%)", "setting": "[6]", "result": 5, "unit": "%"}, {"measurement": "Population Mitochondria Different-Phenotype (%)", "setting": "[6]", "result": 0, "unit": "%"}, {"measurement": "Population Mitotic Cells (%)", "setting": "[6]", "result": 87, "unit": "%"}, {"measurement": "Population Normal (%)", "setting": "[6]", "result": 95, "unit": "%"}, {"measurement": "Population Pyknosed Nuclei (%)", "setting": "[6]", "result": 1, "unit": "%"}, {"measurement": "Population Tubulin-Different-Phenotype (%)", "setting": "[6]", "result": 6, "unit": "%"}, {"measurement": "Total Cell Count", "setting": "[6]", "result": 2828}, {"measurement": "Population Apoptotic (%)", "setting": "[7]", "result": 27, "unit": "%"}, {"measurement": "Population Fragmented Nuclei (%)", "setting": "[7]", "result": 31, "unit": "%"}, {"measurement": "Population Healthy Nuclei (%)", "setting": "[7]", "result": 65, "unit": "%"}, {"measurement": "Population Hoechst High Intensity Objects (%)", "setting": "[7]", "result": 52, "unit": "%"}, {"measurement": "Population Membrane Permeable-Phenotype (%)", "setting": "[7]", "result": 11, "unit": "%"}, {"measurement": "Population Mitochondria Different-Phenotype (%)", "setting": "[7]", "result": 9, "unit": "%"}, {"measurement": "Population Mitotic Cells (%)", "setting": "[7]", "result": 72, "unit": "%"}, {"measurement": "Population Normal (%)", "setting": "[7]", "result": 47, "unit": "%"}, {"measurement": "Population Pyknosed Nuclei (%)", "setting": "[7]", "result": 3, "unit": "%"}, {"measurement": "Population Tubulin-Different-Phenotype (%)", "setting": "[7]", "result": 17, "unit": "%"}, {"measurement": "Total Cell Count", "setting": "[7]", "result": 759}, {"measurement": "Population Apoptotic (%)", "setting": "[8]", "result": 12, "unit": "%"}, {"measurement": "Population Fragmented Nuclei (%)", "setting": "[8]", "result": 26, "unit": "%"}, {"measurement": "Population Healthy Nuclei (%)", "setting": "[8]", "result": 71, "unit": "%"}, {"measurement": "Population Hoechst High Intensity Objects (%)", "setting": "[8]", "result": 24, "unit": "%"}, {"measurement": "Population Membrane Permeable-Phenotype (%)", "setting": "[8]", "result": 9, "unit": "%"}, {"measurement": "Population Mitochondria Different-Phenotype (%)", "setting": "[8]", "result": 4, "unit": "%"}, {"measurement": "Population Mitotic Cells (%)", "setting": "[8]", "result": 88, "unit": "%"}, {"measurement": "Population Normal (%)", "setting": "[8]", "result": 75, "unit": "%"}, {"measurement": "Population Pyknosed Nuclei (%)", "setting": "[8]", "result": 2, "unit": "%"}, {"measurement": "Population Tubulin-Different-Phenotype (%)", "setting": "[8]", "result": 32, "unit": "%"}, {"measurement": "Total Cell Count", "setting": "[8]", "result": 1535}]}
